ChEMBL document CHEMBL1157406, “Cytotoxic metabolites from the fungal endophyte Alternaria sp. and their subsequent detection in its host plant Polygonum senegalense” (J Nat Prod, 2008)
In brackets after ≈: the same amount, converted by molar mass.

What was measured:
[1] = target: Vascular endothelial growth factor receptor 3 (Homo sapiens, UniProt P35916); experiment: Inhibition of recombinant VEGFR3
Procedure, shortened: (§1)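 Purified recombinant kinase, 50 µL reaction. 1 µM [γ-33P]-ATP with substrate; compound added in 10% DMSO. Tested over several concentrations; IC50 in g/mL.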

[2] = target: Cyclin-dependent kinase 2 (Homo sapiens, UniProt P24941); experiment: Inhibition of recombinant CDK2/CycA; procedure, shortened: as §1
Insulin receptor = Insulin receptor (Homo sapiens, UniProt P06213); experiment: Inhibition of recombinant INSR
[3] = target: Platelet-derived growth factor receptor beta (Homo sapiens, UniProt P09619); experiment: Inhibition of recombinant PDGFRbeta
Aurora kinase B [4] = target: T1, Aurora kinase B (Homo sapiens, UniProt Q96GD4); experiment: Inhibition of recombinant Aurora B; procedure, shortened: as §1
L5178Y [5] = experiment: Cytotoxicity against mouse L5178Y cells at 10 ug/ml by MTT assay; assay type: functional
Angiopoietin-1 receptor = Angiopoietin-1 receptor (Homo sapiens, UniProt Q02763); experiment: Inhibition of recombinant TIE2; procedure, shortened: as §1
[6] = target: T2, Receptor-type tyrosine-protein kinase FLT3 (Homo sapiens, UniProt P36888); experiment: Inhibition of recombinant FLT3; procedure, shortened: as §1
T2 sequence (P36888 whole entry): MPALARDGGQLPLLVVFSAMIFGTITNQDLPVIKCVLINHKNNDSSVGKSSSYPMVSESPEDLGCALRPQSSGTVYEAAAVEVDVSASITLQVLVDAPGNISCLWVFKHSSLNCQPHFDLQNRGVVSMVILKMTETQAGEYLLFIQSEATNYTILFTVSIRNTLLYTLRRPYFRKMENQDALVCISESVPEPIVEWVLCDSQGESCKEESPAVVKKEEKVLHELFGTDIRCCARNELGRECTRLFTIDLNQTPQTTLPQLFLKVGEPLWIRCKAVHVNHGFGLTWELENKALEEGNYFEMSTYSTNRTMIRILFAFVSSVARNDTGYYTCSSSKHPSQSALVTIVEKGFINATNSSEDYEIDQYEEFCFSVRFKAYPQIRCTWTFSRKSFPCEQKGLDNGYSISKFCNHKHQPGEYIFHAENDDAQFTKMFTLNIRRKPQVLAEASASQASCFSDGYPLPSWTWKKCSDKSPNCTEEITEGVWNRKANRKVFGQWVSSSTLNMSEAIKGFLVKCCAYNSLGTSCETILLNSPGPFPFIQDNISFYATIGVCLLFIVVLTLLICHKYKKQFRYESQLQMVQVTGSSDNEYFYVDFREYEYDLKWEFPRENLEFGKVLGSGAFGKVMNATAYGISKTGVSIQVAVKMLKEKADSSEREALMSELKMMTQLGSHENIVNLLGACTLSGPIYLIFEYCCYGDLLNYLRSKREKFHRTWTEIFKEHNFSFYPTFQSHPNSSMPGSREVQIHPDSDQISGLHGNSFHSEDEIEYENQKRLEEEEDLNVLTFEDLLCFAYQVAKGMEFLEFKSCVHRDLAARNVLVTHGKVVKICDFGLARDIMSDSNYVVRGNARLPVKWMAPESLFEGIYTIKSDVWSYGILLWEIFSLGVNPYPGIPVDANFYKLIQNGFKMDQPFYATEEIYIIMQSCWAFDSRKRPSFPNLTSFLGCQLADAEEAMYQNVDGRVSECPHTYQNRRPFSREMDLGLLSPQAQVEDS

[7] = target: T3, NUAK family SNF1-like kinase 1 (Homo sapiens, UniProt O60285); experiment: Inhibition of recombinant ARK5
T3 sequence (O60285 whole entry): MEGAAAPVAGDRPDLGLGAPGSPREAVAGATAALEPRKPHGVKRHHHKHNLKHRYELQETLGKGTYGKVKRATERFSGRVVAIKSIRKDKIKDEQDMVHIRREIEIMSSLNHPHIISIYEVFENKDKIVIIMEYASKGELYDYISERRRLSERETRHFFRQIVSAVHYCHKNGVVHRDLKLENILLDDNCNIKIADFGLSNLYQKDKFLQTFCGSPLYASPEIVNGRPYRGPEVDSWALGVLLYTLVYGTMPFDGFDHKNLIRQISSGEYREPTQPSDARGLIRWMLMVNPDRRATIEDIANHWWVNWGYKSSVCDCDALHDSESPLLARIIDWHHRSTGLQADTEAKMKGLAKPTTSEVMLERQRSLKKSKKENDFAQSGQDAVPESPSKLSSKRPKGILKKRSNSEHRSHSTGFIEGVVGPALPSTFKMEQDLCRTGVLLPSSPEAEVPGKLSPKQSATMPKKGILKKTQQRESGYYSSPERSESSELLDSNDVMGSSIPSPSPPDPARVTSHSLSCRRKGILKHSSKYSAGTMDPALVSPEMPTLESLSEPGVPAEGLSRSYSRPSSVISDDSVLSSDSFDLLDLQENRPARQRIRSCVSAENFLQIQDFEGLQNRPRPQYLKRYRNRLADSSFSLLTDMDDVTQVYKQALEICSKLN

[8] = target: Cyclin-dependent kinase 4/cyclin D1 (Homo sapiens, UniProt P11802+P24385); experiment: Inhibition of recombinant CDK4/CycD1; procedure, shortened: as §1
[9] = target: Receptor tyrosine-protein kinase erbB-2 (Homo sapiens, UniProt P04626); experiment: Inhibition of recombinant ERBB2; procedure, shortened: as §1
L5178Y [10] = experiment: Cytotoxicity against mouse L5178Y cells by MTT assay; assay type: functional, cell-based
Procedure, shortened: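 Mouse L5178Y lymphoma cells; MTT microculture tetrazolium read-out, relative to untreated controls. Vehicle controls with 0.1% EGMME/DMSO. Triplicate wells, experiment repeated three times.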

[11] = target: T2, Receptor-type tyrosine-protein kinase FLT3; experiment: Inhibition of recombinant FLT3 phosphorylation transfected in mouse embryonic fibroblast
Procedure, shortened: (§2)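 Mouse embryonic fibroblasts stably transfected with FLT3 or IGF1-R; 90 min pretreatment with 10 µM staurosporine, compound 90 min at 37 °C. Stimulation with FLT3-ligand 5 min (FLT3) or IGF1 3 min (IGF1-R). Lysates captured on antibody-coated plates; autophosphorylation detected with antiphosphotyrosine PY99.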

Aurora kinase B [12] = target: T1, Aurora kinase B; experiment: Inhibition of recombinant Aurora B phosphorylation in human HT29 cells; assay type: cell-based, HT-29
Procedure, shortened: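 HT29 cells pretreated 90 min with 10 µM staurosporine, then compound 90 min at 37 °C, then calyculin A 30 min. Lysates captured on antibody-coated plates; phospho-histone H3 detected with anti-P-His H3 as the Aurora B read-out.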

[13] = target: Vascular endothelial growth factor receptor 2 (Homo sapiens, UniProt P35968); experiment: Inhibition of recombinant VEGFR2 phosphorylation in human HUE cells; assay type: cell-based
Procedure, shortened: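 Human endothelial HUE cells pretreated 90 min with 10 µM staurosporine, compound 90 min at 37 °C, then VEGF165 7 min. Lysates captured on antibody-coated plates; VEGF-R2 autophosphorylation detected with antiphosphotyrosine PY99.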

[14] = target: Insulin-like growth factor 1 receptor (Homo sapiens, UniProt P08069); experiment: Inhibition of recombinant IGF1R phosphorylation transfected in mouse embryonic fibroblast; procedure, shortened: as §2

Platelet-derived growth factor receptor beta, sequence (P09619 whole entry): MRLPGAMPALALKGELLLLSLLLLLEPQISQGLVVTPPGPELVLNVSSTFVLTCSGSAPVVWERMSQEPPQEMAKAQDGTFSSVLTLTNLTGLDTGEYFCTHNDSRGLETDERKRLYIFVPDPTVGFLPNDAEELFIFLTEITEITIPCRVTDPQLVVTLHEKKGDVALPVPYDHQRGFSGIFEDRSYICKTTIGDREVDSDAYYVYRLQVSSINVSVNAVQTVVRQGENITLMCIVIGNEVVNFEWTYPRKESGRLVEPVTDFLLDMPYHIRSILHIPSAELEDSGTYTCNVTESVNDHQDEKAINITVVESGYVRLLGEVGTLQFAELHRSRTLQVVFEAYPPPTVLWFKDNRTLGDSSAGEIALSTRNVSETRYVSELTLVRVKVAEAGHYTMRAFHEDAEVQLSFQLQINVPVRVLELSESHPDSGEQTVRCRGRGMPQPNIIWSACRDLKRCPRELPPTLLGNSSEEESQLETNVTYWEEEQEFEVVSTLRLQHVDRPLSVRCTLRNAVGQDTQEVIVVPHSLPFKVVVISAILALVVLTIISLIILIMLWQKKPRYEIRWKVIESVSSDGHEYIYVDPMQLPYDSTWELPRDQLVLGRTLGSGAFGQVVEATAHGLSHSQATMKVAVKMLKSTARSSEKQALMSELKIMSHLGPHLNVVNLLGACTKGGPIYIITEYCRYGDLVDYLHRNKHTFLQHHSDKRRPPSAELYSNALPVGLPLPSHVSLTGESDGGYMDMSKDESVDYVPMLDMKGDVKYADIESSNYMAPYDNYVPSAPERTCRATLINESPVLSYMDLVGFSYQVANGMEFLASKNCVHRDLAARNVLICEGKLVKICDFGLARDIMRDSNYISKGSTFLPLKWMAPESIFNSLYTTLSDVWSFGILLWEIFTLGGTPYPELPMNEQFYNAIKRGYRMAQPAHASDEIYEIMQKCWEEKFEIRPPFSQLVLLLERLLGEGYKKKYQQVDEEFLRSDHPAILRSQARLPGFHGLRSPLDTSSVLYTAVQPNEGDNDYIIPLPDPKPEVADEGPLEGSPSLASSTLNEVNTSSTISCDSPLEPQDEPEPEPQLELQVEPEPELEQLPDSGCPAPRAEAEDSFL
Vascular endothelial growth factor receptor 3, sequence (P35916 whole entry): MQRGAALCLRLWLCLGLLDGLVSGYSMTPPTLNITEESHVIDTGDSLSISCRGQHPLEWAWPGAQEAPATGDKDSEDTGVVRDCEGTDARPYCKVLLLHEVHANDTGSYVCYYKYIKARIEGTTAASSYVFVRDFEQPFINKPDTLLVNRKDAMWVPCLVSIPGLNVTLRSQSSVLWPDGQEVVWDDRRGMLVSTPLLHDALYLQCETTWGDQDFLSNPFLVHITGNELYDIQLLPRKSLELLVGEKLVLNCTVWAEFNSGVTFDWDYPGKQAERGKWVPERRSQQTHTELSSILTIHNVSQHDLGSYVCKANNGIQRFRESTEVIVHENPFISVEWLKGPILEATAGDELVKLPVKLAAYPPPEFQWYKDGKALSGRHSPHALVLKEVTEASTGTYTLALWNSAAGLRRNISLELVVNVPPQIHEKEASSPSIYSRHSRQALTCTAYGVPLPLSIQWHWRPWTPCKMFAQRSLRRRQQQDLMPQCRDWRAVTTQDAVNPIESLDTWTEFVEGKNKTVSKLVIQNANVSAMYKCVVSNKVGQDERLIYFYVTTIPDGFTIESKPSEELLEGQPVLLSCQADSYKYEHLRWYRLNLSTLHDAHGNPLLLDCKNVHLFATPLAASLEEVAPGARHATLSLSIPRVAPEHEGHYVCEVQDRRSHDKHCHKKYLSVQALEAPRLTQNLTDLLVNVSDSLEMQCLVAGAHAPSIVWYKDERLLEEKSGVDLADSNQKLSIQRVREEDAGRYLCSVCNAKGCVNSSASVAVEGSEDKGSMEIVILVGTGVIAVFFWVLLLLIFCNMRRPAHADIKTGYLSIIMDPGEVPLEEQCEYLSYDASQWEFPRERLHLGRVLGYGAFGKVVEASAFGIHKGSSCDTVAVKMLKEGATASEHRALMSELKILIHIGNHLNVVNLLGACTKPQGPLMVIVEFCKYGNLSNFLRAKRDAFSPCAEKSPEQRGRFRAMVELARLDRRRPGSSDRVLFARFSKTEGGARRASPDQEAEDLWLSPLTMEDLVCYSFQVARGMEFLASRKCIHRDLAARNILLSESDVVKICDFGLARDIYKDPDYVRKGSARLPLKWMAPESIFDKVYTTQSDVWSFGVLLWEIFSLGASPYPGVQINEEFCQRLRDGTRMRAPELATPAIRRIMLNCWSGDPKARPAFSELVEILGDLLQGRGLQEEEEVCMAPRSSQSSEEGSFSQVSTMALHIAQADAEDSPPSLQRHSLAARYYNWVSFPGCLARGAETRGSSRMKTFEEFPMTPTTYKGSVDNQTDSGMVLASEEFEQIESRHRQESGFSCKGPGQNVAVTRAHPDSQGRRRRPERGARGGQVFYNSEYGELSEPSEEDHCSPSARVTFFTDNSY
Insulin receptor, sequence (P06213 28-758 limits assumed): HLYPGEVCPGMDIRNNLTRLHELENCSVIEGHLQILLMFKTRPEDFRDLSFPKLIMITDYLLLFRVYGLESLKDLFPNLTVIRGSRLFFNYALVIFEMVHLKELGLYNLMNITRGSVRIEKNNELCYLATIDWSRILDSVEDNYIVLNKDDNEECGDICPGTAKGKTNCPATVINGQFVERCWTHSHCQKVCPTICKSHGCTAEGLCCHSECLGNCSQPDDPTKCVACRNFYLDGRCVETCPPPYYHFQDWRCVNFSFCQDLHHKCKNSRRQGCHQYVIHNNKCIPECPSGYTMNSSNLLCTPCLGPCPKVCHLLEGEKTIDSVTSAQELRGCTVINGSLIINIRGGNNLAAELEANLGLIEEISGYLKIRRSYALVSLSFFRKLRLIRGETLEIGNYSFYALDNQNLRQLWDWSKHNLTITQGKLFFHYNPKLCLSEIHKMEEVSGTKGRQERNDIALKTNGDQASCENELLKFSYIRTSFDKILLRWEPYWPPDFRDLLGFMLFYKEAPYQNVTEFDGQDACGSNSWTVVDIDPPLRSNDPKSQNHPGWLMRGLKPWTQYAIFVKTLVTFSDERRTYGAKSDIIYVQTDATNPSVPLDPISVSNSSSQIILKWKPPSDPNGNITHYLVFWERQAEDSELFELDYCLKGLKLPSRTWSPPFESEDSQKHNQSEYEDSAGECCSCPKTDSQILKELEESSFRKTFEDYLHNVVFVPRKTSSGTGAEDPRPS
Insulin receptor, sequence (P06213 763-1382 limits assumed): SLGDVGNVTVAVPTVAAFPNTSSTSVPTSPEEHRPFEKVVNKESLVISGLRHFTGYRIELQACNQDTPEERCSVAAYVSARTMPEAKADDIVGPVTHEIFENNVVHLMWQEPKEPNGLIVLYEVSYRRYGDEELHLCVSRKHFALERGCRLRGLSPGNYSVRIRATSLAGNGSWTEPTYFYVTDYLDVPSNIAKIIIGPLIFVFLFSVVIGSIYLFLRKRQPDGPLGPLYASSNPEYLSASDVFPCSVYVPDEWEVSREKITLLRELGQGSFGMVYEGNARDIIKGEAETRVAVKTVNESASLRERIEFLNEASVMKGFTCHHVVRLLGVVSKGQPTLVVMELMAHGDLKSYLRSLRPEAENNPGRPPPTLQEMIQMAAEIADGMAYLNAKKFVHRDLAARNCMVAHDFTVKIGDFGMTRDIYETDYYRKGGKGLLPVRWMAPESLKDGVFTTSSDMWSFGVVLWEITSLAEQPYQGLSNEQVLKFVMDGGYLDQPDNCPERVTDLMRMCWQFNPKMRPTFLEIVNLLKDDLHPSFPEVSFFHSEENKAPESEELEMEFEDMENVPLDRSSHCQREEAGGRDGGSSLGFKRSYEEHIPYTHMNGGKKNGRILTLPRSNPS
Receptor tyrosine-protein kinase erbB-2, sequence (P04626 whole entry): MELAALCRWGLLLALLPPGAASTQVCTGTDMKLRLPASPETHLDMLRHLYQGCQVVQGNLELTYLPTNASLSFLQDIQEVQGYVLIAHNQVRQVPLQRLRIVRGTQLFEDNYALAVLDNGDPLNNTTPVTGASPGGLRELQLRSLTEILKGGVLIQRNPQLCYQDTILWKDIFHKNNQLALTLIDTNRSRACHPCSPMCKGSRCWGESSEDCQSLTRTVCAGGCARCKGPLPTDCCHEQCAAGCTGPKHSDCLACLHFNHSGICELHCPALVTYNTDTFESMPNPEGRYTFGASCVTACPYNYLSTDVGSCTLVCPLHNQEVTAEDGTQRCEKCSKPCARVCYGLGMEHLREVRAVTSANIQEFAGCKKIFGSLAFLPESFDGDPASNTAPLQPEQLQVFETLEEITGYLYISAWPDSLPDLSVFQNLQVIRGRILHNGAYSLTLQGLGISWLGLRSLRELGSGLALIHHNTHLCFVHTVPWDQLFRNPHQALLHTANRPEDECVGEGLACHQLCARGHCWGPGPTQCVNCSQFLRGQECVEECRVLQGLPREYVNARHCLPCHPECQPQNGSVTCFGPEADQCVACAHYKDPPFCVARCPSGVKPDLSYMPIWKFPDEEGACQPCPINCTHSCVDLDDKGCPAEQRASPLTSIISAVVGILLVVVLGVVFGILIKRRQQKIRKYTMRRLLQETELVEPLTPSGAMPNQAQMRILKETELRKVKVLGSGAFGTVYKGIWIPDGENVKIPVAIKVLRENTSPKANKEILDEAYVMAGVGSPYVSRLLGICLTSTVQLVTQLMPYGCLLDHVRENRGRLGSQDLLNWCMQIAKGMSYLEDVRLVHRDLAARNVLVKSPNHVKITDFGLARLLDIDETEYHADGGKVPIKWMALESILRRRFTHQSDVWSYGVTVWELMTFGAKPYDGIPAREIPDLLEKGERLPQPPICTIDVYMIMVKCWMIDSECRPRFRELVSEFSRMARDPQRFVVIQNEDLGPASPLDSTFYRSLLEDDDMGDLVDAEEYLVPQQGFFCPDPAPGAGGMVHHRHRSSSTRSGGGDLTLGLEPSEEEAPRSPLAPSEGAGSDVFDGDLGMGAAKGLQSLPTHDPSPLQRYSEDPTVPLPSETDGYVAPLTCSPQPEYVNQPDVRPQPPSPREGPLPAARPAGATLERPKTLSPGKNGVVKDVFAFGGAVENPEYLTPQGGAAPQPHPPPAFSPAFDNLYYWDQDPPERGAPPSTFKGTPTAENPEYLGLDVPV

SMILES | IC50 ([1]; read-out: IC50 (converted)) | IC50 [2] | IC50 (Insulin receptor; read-out: IC50 (converted)) | IC50 [3] | IC50 (Aurora kinase B [4]; read-out: IC50 (converted)) | Activity (L5178Y [5]) | IC50 (Angiopoietin-1 receptor) | IC50 ([6]; read-out: IC50 (converted)) | IC50 ([7]; read-out: IC50 (converted)) | IC50 [8] | IC50 [9] | IC50 (Aurora kinase B [4]) | IC50 (Angiopoietin-1 receptor; read-out: IC50 (converted)) | IC50 [6] | IC50 [1] | IC50 [7] | EC50 (L5178Y [10]) | IC50 ([2]; read-out: IC50 (converted)) | IC50 ([9]; read-out: IC50 (converted)) | further results
COc1cc(O)c(C(=O)O)c(C2=C(C)C[C@@H](O)C2=O)c1 [ALTERNARIENONIC ACID] | 13.3 µM | > 1 ×10⁻⁵ g/ml | 29.1 µM | > 1 ×10⁻⁵ g/ml | 10.8 µM | 101.2% | > 1 ×10⁻⁵ g/ml | 23.7 µM | 14.4 µM | > 1 ×10⁻⁵ g/ml | > 1 ×10⁻⁵ g/ml |  |  |  |  |  |  |  |  | 
O=C1C[C@H](O)[C@@H]2c3c(ccc(O)c31)-c1ccc(O)c3c1[C@@]2(O)CCC3=O [ALTERTOXIN I] | 7.95 µM | > 1 ×10⁻⁵ g/ml |  |  |  | 77.3% |  |  | 6.24 µM |  | > 1 ×10⁻⁵ g/ml | 9.8 ×10⁻⁷ g/ml | 25 µM | 6.6 ×10⁻⁷ g/ml |  |  |  |  |  | 
COc1cc(O)c2c(c1)C1(OC2=O)C(C)=CC(=O)C1O (stereo not drawn) [TALAROFLAVONE] |  | > 1 ×10⁻⁵ g/ml |  |  |  | 92.9% | > 1 ×10⁻⁵ g/ml |  |  | > 1 ×10⁻⁵ g/ml | > 1 ×10⁻⁵ g/ml | > 1 ×10⁻⁵ g/ml |  | > 1 ×10⁻⁵ g/ml | > 1 ×10⁻⁵ g/ml | > 1 ×10⁻⁵ g/ml |  |  |  | 
COc1cc(O)c(C(=O)O)c(-c2cc(O)c(O)cc2C)c1 [ALTENUSIN] |  | > 1 ×10⁻⁵ g/ml | 19.3 µM |  | 3.79 µM | 1.2% |  | 5.51 µM | 22.7 µM |  | > 1 ×10⁻⁵ g/ml |  | 33.8 µM |  | > 1 ×10⁻⁵ g/ml |  | 6.8 µg/mL (≈ 23.4 µM) |  |  | 
Cc1cc(O)cc2oc(=O)c3c(O)cc(O)cc3c12 [ALTERNARIOL] | 5.03 µM |  |  | 8.9 ×10⁻⁷ g/ml |  | 3.7% |  |  |  |  |  | 4.2 ×10⁻⁷ g/ml | 27.1 µM | 4.3 ×10⁻⁷ g/ml |  | 9.5 ×10⁻⁷ g/ml | 1.7 µg/mL (≈ 6.58 µM) | 12.8 µM | 36.4 µM | IC50 [11]: 3.87 µM; IC50 (Aurora kinase B [12]): 3.87 µM; IC50 [13]: 3.87 µM; IC50 [14]: 3.87 µM
COc1cc(O)c2c(=O)oc3c(O)c(O)cc(C)c3c2c1 |  |  | 4.51 µM |  | 3.82 µM | 47.1% |  |  |  |  |  |  | 4.86 µM | 5.3 ×10⁻⁷ g/ml | 3.9 ×10⁻⁷ g/ml | 3.5 ×10⁻⁷ g/ml |  | 8.33 µM | 9.37 µM | IC50 ([3]; read-out: IC50 (converted)): 6.24 µM
Cc1cc(O)cc2oc(=O)c3c(O)cc(OS(=O)(=O)O)cc3c12 | 5.03 µM | 8.4 ×10⁻⁷ g/ml | 8.57 µM |  |  | 0.9% |  |  |  |  |  | 2.2 ×10⁻⁷ g/ml | 20.1 µM | 3.3 ×10⁻⁷ g/ml |  | 7.5 ×10⁻⁷ g/ml | 4.5 µg/mL (≈ 13.3 µM) |  | 24.8 µM | 
COc1cc(O)c2c(=O)oc3cc(O)cc(C)c3c2c1 |  |  | 29 µM |  | 4.77 µM | 1.8% |  | 3.67 µM | 14.7 µM |  |  |  | 12.9 µM |  | 9.6 ×10⁻⁷ g/ml |  | 7.8 µg/mL (≈ 28.6 µM) | 13.2 µM | 16.5 µM | 
COc1cc(O)c2c(c1)-c1cc(O)c(O)cc1COC2=O [ALTERLACTONE] |  | > 1 ×10⁻⁵ g/ml |  | > 1 ×10⁻⁵ g/ml |  | 11.8% | > 1 ×10⁻⁵ g/ml |  |  | > 1 ×10⁻⁵ g/ml | > 1 ×10⁻⁵ g/ml | > 1 ×10⁻⁵ g/ml |  | > 1 ×10⁻⁵ g/ml | > 1 ×10⁻⁵ g/ml | > 1 ×10⁻⁵ g/ml |  |  |  | IC50 (Insulin receptor): > 1 ×10⁻⁵ g/ml
Cc1cc(O)c(O)cc1-c1cc(O)cc(O)c1C(=O)O | 24.6 µM | > 1 ×10⁻⁵ g/ml |  |  | 5.43 µM | 0.8% |  | 6.52 µM | 9.41 µM |  | > 1 ×10⁻⁵ g/ml |  | 13.8 µM |  |  |  | 6.2 µg/mL (≈ 22.4 µM) |  |  | IC50 ([3]; read-out: IC50 (converted)): 21 µM
